In ChEMBL document CHEMBL1142048, “Design, synthesis and structure-activity relationship studies of hexahydropyrazinoquinolines as a novel class of potent and selective dopamine receptor 3 (D3) ligands” (Bioorg Med Chem Lett, 2005):

Assays:
[1] = Binding affinity for D2-like [3H]spiperone receptor was determined using caudate-putamen of adult male Spragueo?=Dawley rats; format: tissue-based, Rattus norvegicus
How it was run: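 Rat caudate-putamen membranes, adult male Sprague–Dawley. Buffer 50 mM Tris–HCl, 5 mM KCl, 2 mM MgCl2, 2 mM CaCl2, pH 7.4 at 23 °C. [3H]spiperone 0.2 nM, with nonspecific binding defined by 1 μM (+)-butaclamol. Compounds were dissolved in 100% EtOH up to 5 mM (stock). Ki was derived from the radioligand KD.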

[2] = molecular target: D(3) dopamine receptor (Rattus norvegicus, UniProt P19020); assay: biochemical
Sequence of D(3) dopamine receptor (P19020 whole entry): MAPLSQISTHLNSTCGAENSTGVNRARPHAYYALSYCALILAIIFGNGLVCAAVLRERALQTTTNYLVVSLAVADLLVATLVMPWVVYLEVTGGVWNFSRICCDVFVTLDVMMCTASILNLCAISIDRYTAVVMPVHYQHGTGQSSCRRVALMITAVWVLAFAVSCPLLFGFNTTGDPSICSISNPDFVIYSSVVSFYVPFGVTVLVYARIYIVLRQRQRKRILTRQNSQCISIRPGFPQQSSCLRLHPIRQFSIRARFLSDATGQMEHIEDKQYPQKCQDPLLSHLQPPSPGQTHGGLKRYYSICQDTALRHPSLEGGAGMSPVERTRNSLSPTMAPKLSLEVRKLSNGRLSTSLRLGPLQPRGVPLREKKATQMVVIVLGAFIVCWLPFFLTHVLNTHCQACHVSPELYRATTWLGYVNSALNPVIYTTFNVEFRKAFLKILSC

[3] = Binding affinity for D1-like [3H]-SCH- 23390 receptor was determined using caudate-putamen of adult male Spragueo?=Dawley rats; format: tissue-based, Rattus norvegicus
How it was run: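 Rat caudate-putamen membranes, adult male Sprague–Dawley. Buffer 50 mM Tris–HCl, 5 mM KCl, 2 mM MgCl2, 2 mM CaCl2, pH 7.4 at 23 °C. [3H]SCH 23390 0.3 nM, with nonspecific binding defined by 1 μM (+)-butaclamol. Compounds were dissolved in 100% EtOH up to 5 mM (stock).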

SMILES	Ki [1]	Ki [2]	Ki [3]
O=C(CCCCN1CCN2c3ccccc3CCC2C1)c1ccc(F)cc1 (stereo not drawn)	852 nM	381 nM	2470 nM
O=C(NCCCN1CCN2c3ccccc3CCC2C1)c1ccc(-c2ccccc2)cc1 (stereo not drawn)	906 nM	2520 nM	356 nM
O=C(CCCN1CCN2c3ccccc3CCC2C1)c1ccc(F)cc1 (stereo not drawn)	243 nM	304 nM	904 nM
COc1ccccc1N1CCN(CCCCNC(=O)c2ccc3ccccc3c2)CC1 [BP-897]	162 nM	–	636 nM
O=C(CCN1CCN2c3ccccc3CCC2C1)c1ccc(F)cc1 (stereo not drawn)	3640 nM	2750 nM	8890 nM
O=C(NCCCCN1CCN2c3ccccc3CCC2C1)c1ccc(-c2ccccc2)cc1 (stereo not drawn)	220 nM	22 nM	258 nM
O=C(CN1CCN2c3ccccc3CCC2C1)c1ccc(F)cc1 (stereo not drawn)	3890 nM	7490 nM	7950 nM

Now from value to compound:

Ki [1]	Ki [2]	Ki [3]	SMILES
1120 nM	45 nM	5800 nM	COc1ccc2c(c1)N1CCN(CCCCNC(=O)c3ccc4ccccc4c3)CC1CC2 (stereo not drawn)
2440 nM	1540 nM	153000 nM	O=C(NCCCN1CCN2c3ccccc3CCC2C1)c1ccc2ccccc2c1 (stereo not drawn)
1570 nM	18 nM	791 nM	O=C(NCCCCN1CCN2c3ccccc3CCC2C1)c1ccc2ccccc2c1 (stereo not drawn)
> 250000 nM	244 nM	> 250000 nM	COc1ccc2c(c1)CCC1CN(CCCCNC(=O)c3ccc4ccccc4c3)CCN21 (stereo not drawn)
258 nM	–	6050 nM	COc1cccc2c1N1CCN(CCCCNC(=O)c3ccc4ccccc4c3)CC1CC2 (stereo not drawn)
1390 nM	1650 nM	1220 nM	O=C(NCCN1CCN2c3ccccc3CCC2C1)c1ccc2ccccc2c1 (stereo not drawn)
762 nM	5.8 nM	4600 nM	COc1cccc2c1CCC1CN(CCCCNC(=O)c3ccc4ccccc4c3)CCN21 (stereo not drawn)
> 100000 nM	23000 nM	> 100000 nM	O=C(NCCN1CCN2c3ccccc3CCC2C1)c1ccc(-c2ccccc2)cc1 (stereo not drawn)
